Reference: ChEMBL document CHEMBL5724801, “EUbOPEN Chemogenomics Library - Multiplex” (2024)
Where “and” joins values, the source holds several entries; their conditions need not be identical. Identical values can stand only once.

System: Fibroblast
Experiment: Multiplex assay against human fibroblast
Format: toxicity, cell-based
Procedure, shortened: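 With compound added, live cells were imaged on a CQ1 microscope at 37°C and 5% CO2; staining with Hoechst33342, BioTracker Green Microtubule Cytoskeleton Dye, MitoTracker Red and Annexin V Alexa Fluor 680 had been done at seeding. The CellPathfinder machine-learning gating scheme split cells into Hoechst high-intensity objects or normal cells, normal cells into healthy, pyknosed or fragmented nuclei, and pyknosed cells into mitotic or apoptotic. The tubulin, mitochondrial-mass and membrane-permeability phenotypes are per cents of healthy-nucleus cells.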

[1] = 12 h, 1 µM, compound concentration 1 uM
[2] = 12 h, 10 µM, compound concentration 10 uM
[3] = 24 h, 1 µM, compound concentration 1 uM
[4] = 24 h, 10 µM, compound concentration 10 uM
[5] = 48 h, 1 µM, compound concentration 1 uM
[6] = 48 h, 10 µM, compound concentration 10 uM

C[C@H](N)COC(=O)[C@@H](CCCCN)NC(=O)Cc1c(-c2ccc3ccccc3c2)[nH]c2c1ccc1ccccc12
Population Apoptotic (%) [1]: 32% and 50%
Population Fragmented Nuclei (%) [1]: 18% and 25%
Population Healthy Nuclei (%) [1]: 65% and 51%
Population Hoechst High Intensity Objects (%) [1]: 1% and 4%
Population Membrane Permeable-Phenotype (%) [1]: 0% and 5%
Population Mitochondria Different-Phenotype (%) [1]: 7% and 4%
Population Mitotic Cells (%) [1]: 67% and 50%
Population Normal (%) [1]: 98% and 95%
Population Pyknosed Nuclei (%) [1]: 15% and 23%
Population Tubulin-Different-Phenotype (%) [1]: 32% and 36%
Total Cell Count [1]: 179 and 170
Population Apoptotic (%) [2]: 43% and 62%
Population Fragmented Nuclei (%) [2]: 13% and 32%
Population Healthy Nuclei (%) [2]: 69% and 50%
Population Hoechst High Intensity Objects (%) [2]: 2% and 7%
Population Membrane Permeable-Phenotype (%) [2]: 1% and 5%
Population Mitochondria Different-Phenotype (%) [2]: 8% and 6%
Population Mitotic Cells (%) [2]: 56% and 37%
Population Normal (%) [2]: 97% and 92%
Population Pyknosed Nuclei (%) [2]: 16% and 17%
Population Tubulin-Different-Phenotype (%) [2]: 33% and 47%
Total Cell Count [2]: 183 and 167
Population Apoptotic (%) [3]: 53% and 29%
Population Fragmented Nuclei (%) [3]: 16% and 25%
Population Healthy Nuclei (%) [3]: 66% and 54%
Population Hoechst High Intensity Objects (%) [3]: 3% and 7%
Population Membrane Permeable-Phenotype (%) [3]: 0% and 3%
Population Mitochondria Different-Phenotype (%) [3]: 5% and 7%
Population Mitotic Cells (%) [3]: 46% and 70%
Population Normal (%) [3]: 96% and 92%
Population Pyknosed Nuclei (%) [3]: 17% and 20%
Population Tubulin-Different-Phenotype (%) [3]: 30% and 39%
Total Cell Count [3]: 179 and 162
Population Apoptotic (%) [4]: 63% and 50%
Population Fragmented Nuclei (%) [4]: 13% and 36%
Population Healthy Nuclei (%) [4]: 74% and 50%
Population Hoechst High Intensity Objects (%) [4]: 7% and 6%
Population Membrane Permeable-Phenotype (%) [4]: 0% and 5%
Population Mitochondria Different-Phenotype (%) [4]: 5%
Population Mitotic Cells (%) [4]: 36% and 50%
Population Normal (%) [4]: 92% and 93%
Population Pyknosed Nuclei (%) [4]: 11% and 13%
Population Tubulin-Different-Phenotype (%) [4]: 31% and 54%
Total Cell Count [4]: 171 and 159
Population Apoptotic (%) [5]: 72% and 51%
Population Fragmented Nuclei (%) [5]: 21% and 30%
Population Healthy Nuclei (%) [5]: 65% and 50%
Population Hoechst High Intensity Objects (%) [5]: 5% and 2%
Population Membrane Permeable-Phenotype (%) [5]: 0% and 3%
Population Mitochondria Different-Phenotype (%) [5]: 7% and 6%
Population Mitotic Cells (%) [5]: 27% and 48%
Population Normal (%) [5]: 94% and 97%
Population Pyknosed Nuclei (%) [5]: 12% and 18%
Population Tubulin-Different-Phenotype (%) [5]: 26% and 39%
Total Cell Count [5]: 186 and 169
Population Apoptotic (%) [6]: 46% and 55%
Population Fragmented Nuclei (%) [6]: 16% and 36%
Population Healthy Nuclei (%) [6]: 68% and 52%
Population Hoechst High Intensity Objects (%) [6]: 9% and 5%
Population Membrane Permeable-Phenotype (%) [6]: 0% and 7%
Population Mitochondria Different-Phenotype (%) [6]: 4% and 8%
Population Mitotic Cells (%) [6]: 53% and 44%
Population Normal (%) [6]: 90% and 94%
Population Pyknosed Nuclei (%) [6]: 15% and 11%
Population Tubulin-Different-Phenotype (%) [6]: 35% and 54%
Total Cell Count [6]: 185 and 166

Clc1ccccc1C(c1ccccc1)(c1ccccc1)n1cccn1
Population Apoptotic (%) [1]: 14.29% and 24%
Population Healthy Nuclei (%) [1]: 59.04% and 80.46%
Population Hoechst High Intensity Objects (%) [1]: 0%
Population Membrane Permeable-Phenotype (%) [1]: 4.08% and 0.71%
Population Mitochondria Different-Phenotype (%) [1]: 5.1% and 12.14%
Population Mitotic Cells (%) [1]: 85.71% and 76%
Population Normal (%) [1]: 100%
Population Pyknosed Nuclei (%) [1]: 25.3% and 14.37%
Total Cell Count [1]: 166 and 174
Population Apoptotic (%) [2]: 9.84% and 23.44%
Population Fragmented Nuclei (%) [2]: 9.09% and 6.46%
Population Healthy Nuclei (%) [2]: 63.18% and 69.2%
Population Hoechst High Intensity Objects (%) [2]: 0%
Population Membrane Permeable-Phenotype (%) [2]: 9.35% and 3.85%
Population Mitochondria Different-Phenotype (%) [2]: 14.39% and 16.48%
Population Mitotic Cells (%) [2]: 90.16% and 76.56%
Population Normal (%) [2]: 100%
Population Pyknosed Nuclei (%) [2]: 27.73% and 24.33%
Population Tubulin-Different-Phenotype (%) [2]: 30.22% and 45.6%
Total Cell Count [2]: 220 and 263
Population Fragmented Nuclei (%) [3]: 12.05% and 9.29%
Population Healthy Nuclei (%) [3]: 71.08% and 85.25%
Population Hoechst High Intensity Objects (%) [3]: 0%
Population Membrane Permeable-Phenotype (%) [3]: 4.24% and 2.56%
Population Mitochondria Different-Phenotype (%) [3]: 3.39% and 8.97%
Population Mitotic Cells (%) [3]: 96.43% and 60%
Population Normal (%) [3]: 100%
Population Tubulin-Different-Phenotype (%) [3]: 10.17% and 21.15%
Total Cell Count [3]: 166 and 183
Population Apoptotic (%) [4]: 13.04% and 31.25%
Population Healthy Nuclei (%) [4]: 67.26% and 79.55%
Population Hoechst High Intensity Objects (%) [4]: 0%
Population Membrane Permeable-Phenotype (%) [4]: 9.87% and 0.95%
Population Mitochondria Different-Phenotype (%) [4]: 7.24% and 10.95%
Population Mitotic Cells (%) [4]: 86.96% and 68.75%
Population Normal (%) [4]: 100%
Population Pyknosed Nuclei (%) [4]: 20.35% and 18.18%
Population Tubulin-Different-Phenotype (%) [4]: 45.39% and 44.29%
Total Cell Count [4]: 226 and 264
Population Apoptotic (%) [5]: 40% and 22.22%
Population Fragmented Nuclei (%) [5]: 11.92% and 7.69%
Population Healthy Nuclei (%) [5]: 82.9% and 87.69%
Population Hoechst High Intensity Objects (%) [5]: 0%
Population Membrane Permeable-Phenotype (%) [5]: 0.62% and 0.58%
Population Mitochondria Different-Phenotype (%) [5]: 11.25% and 3.51%
Population Mitotic Cells (%) [5]: 60% and 77.78%
Population Normal (%) [5]: 100%
Population Pyknosed Nuclei (%) [5]: 5.18% and 4.62%
Total Cell Count [5]: 193 and 195
Population Apoptotic (%) [6]: 30.77% and 42.86%
Population Fragmented Nuclei (%) [6]: 9.35% and 4.71%
Population Healthy Nuclei (%) [6]: 85.37% and 89.8%
Population Hoechst High Intensity Objects (%) [6]: 0%
Population Membrane Permeable-Phenotype (%) [6]: 1.9% and 3.49%
Population Mitochondria Different-Phenotype (%) [6]: 13.33% and 6.11%
Population Mitotic Cells (%) [6]: 69.23% and 57.14%
Population Normal (%) [6]: 100%
Population Pyknosed Nuclei (%) [6]: 5.28% and 5.49%
Population Tubulin-Different-Phenotype (%) [6]: 14.76% and 36.24%
Total Cell Count [6]: 246 and 255
